Active and inactive are the calls of the source. The calls are words filed in the database; no cut-off is given here.
Legend:
Rattus norvegicus [1] = test: Antihyperglycemic effect in streptozotocin-induced diabetic Wistar rat assessed as reduction of plasma glucose level at 0.1 mg/kg, iv bolus after 30 mins; assay type: functional, organism-based; parameters: dose 0.1 mg/kg
How it was run: (§1)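 STZ (60 mg/kg) given to fasted rats; animals with plasma glucose of 20 mmol/L or more plus diabetic features were used two weeks later. Fasted rats got an i.v. bolus of catalpol in normal saline (0.01–0.15 mg/kg) or vehicle. Tail-vein blood was drawn under pentobarbital at 30 min. Glucose was read enzymatically in duplicate, and activity was calculated as [(Gi−Gt)/Gi]×100%. n=8 per group.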

Rattus norvegicus [2] = test: Antihyperglycemic effect in iv bolus dosed streptozotocin-induced diabetic Wistar rat assessed as reduction of plasma glucose level after 30 mins; assay type: functional, organism-based; how it was run: as §1
Rattus norvegicus [3] = test: Antihyperglycemic effect in streptozotocin-induced diabetic Wistar rat assessed as reduction of plasma glucose level at 0.15 mg/kg, iv bolus after 30 mins; assay type: functional, organism-based; parameters: dose 0.15 mg/kg; how it was run: as §1
Rattus norvegicus [4] = test: Antihyperglycemic effect in streptozotocin-induced diabetic Wistar rat assessed as reduction of plasma glucose level at 0.1 mg/kg, iv bolus after 30 mins relative to untreated control; assay type: functional; parameters: scale not given: the % may be the effect or the level left; how it was run: as §1
Rattus norvegicus [5] = test: Antihyperglycemic effect in streptozotocin-induced diabetic Wistar rat assessed as reduction of plasma glucose level at 0.01 mg/kg, iv bolus after 30 mins relative to untreated control; assay type: functional; parameters: scale not given: the % may be the effect or the level left; how it was run: as §1
Soleus muscle = test: Increase in uptake of 2-[1-14C]-deoxy-D-glucose in streptozotocin-induced diabetic Wistar rat isolated soleus muscle after 30 mins by beta counter; assay type: functional, tissue-based
How it was run: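 Soleus strips came from STZ-diabetic rats. They were preincubated 30 min in KRBB (pH 7.4, 37 °C, 1 mmol/L glucose, 1% BSA, 5% CO2/O2), then exposed 30 min to test agent (10-8–10-6 M). Next came 5 min with 2-[1-14C]-deoxy-D-glucose (1 µCi/mL). Tissue was digested in NaOH and counted by β-counter. Non-specific uptake with 20 µmol/L cytochalasin B was subtracted. n=8.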

Hepatocyte = test: Increase in glycogen synthesis in streptozotocin-induced diabetic Wistar rat hepatocyte assessed as [U14C]glucose incorporation in to glycogen […] by ethanol precipitation assay; assay type: functional, cell-based
How it was run: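 Hepatocytes from STZ-diabetic rats were isolated by collagenase perfusion (>90% viable by trypan blue). After 30 min preincubation in KRBB at 37 °C, they were incubated with [U-14C]-glucose (0.25 µCi/mL) plus test agent (10-8–10-6 M) for 1 h with shaking. Glycogen label was measured by ethanol precipitation and expressed as pmol/mg protein. n=8; compared against vehicle blanks.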

Rattus norvegicus [6] = test: Antihyperglycemic effect in normal Wistar rat assessed as attenuation of increase of plasma glucose level at 0.1 mg/kg, iv bolus measured 5 mins after intravenous glucose challenge test
Rattus norvegicus [7] = test: Antihyperglycemic effect in normal Wistar rat assessed as attenuation of increase of plasma glucose level at 0.1 mg/kg, iv bolus measured 20 mins after intravenous glucose challenge test
Rattus norvegicus [8] = test: Antihyperglycemic effect in normal Wistar rat assessed as attenuation of increase of plasma glucose level at 0.1 mg/kg, iv bolus measured 30 mins after intravenous glucose challenge test
Rattus norvegicus [9] = test: Antihyperglycemic effect in streptozotocin-induced diabetic Wistar rat assessed as reduction of plasma glucose level at 100 mg/kg, po relative to untreated control; parameters: scale not given: the % may be the effect or the level left

Row | Compound | Activity (Rattus norvegicus [1]) | Activity (Rattus norvegicus [2]) | Activity (Rattus norvegicus [3]) | Activity (Rattus norvegicus [4]) | Activity (Rattus norvegicus [5]) | Activity (Soleus muscle) | Activity (Hepatocyte) | Activity (Rattus norvegicus [6]) | Activity (Rattus norvegicus [7]) | Activity (Rattus norvegicus [8]) | Activity (Rattus norvegicus [9])
1 | OC[C@H]1O[C@@H](O[C@@H]2OC=C[C@H]3[C@H](O)[C@@H]4O[C@]4(CO)[C@@H]23)[C@H](O)[C@@H](O)[C@@H]1O [CATALPOL] | Active | Dose-dependent effect | Active | 24.33% | 8.53% | Dose-dependent effect | Dose-dependent effect | Active | Active | inactive | 
2 | CN(C)C(=N)NC(=N)N [METFORMIN] |  |  |  |  |  |  |  |  |  |  | 32%

— ChEMBL document CHEMBL1165998, “Antihyperglycemic effect of catalpol in streptozotocin-induced diabetic rats” (2010)
